The source of these data is PubChem BioAssay AID624204 (Sanford-Burnham Center for Chemical Genomics, 2012).

In all, about 360,000 compounds went through this assay and about 770 (0.21%) were called active.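 How the source made its calls: active means inhibition at least 30% at 10 µM, raw YFP signal under a set limit, fluorescence ratio 0.5 to 1.5; inactive means the rest.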 Many of the other results were omitted from the sample, so actives are more common in it than they were.

Sentrin-specific protease 1 (Homo sapiens), sequence (Q9P0U3 419-644 limits assumed): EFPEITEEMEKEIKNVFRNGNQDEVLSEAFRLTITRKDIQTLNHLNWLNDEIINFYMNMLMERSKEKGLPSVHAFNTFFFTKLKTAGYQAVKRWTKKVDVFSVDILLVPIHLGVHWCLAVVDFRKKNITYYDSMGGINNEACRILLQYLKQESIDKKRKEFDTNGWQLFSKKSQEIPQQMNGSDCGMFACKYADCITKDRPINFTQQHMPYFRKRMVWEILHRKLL

The target of this test is Sentrin-specific protease 1 (Homo sapiens) (UniProt Q9P0U3). Briefly: human SENP1 catalytic domain inhibitors, primary screen, biochemical, FRET, uHTS (AID 624204).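 Further: 0% = enzyme with DMSO and 100% = no enzyme wells.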 The following applies: recombinant SENP1 catalytic domain, CyPet-SUMO1-YPet FRET cleavage; at 10 µM; hits give high values. The method in brief:
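Compound: 10 µM single point, 0.5% DMSO; Test system: hSENP1 catalytic domain, recombinant; Timing: 50 min reaction at room temperature; Technique: FRET, CFP and YFP emission; Control set: no-enzyme wells low, DMSO-plus-enzyme wells high control.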
One may read the inhibition as the change of the read-out against control, counted positive when it falls. For the compound `CC(C)=CCN1CCN(Cc2cc3ccccc3[nH]2)CC1CCO` (configuration not stated), the inhibition was -16.2% (inactive).
In the case of `CCc1ccc(C(=O)NN=C2CCCCCC2)s1`, the inhibition is 1.74% (inactive).
The same measure for `Fc1cccc(Cc2c(-c3ccc(Cl)cc3)nc3ccc(Cl)cn23)c1`: 9.99% (inactive); for `NS(=O)(=O)c1ccc(NC(=O)COC(=O)c2c3c(nc4ccccc24)/C(=C\c2ccc4c(c2)OCO4)CCC3)cc1`: -24.4% (inactive).
In the case of `Cc1cc(=O)cc(C)n1-c1ccc(Cl)c(Cl)c1`, the inhibition was 2.24% (inactive).
With `Nn1c(Cc2cccc3ccccc23)nnc1SCC(=O)N1CC(=O)Nc2ccccc21`, the inhibition is 3.32% (inactive).
With `COc1ccc(-n2nc(C(=O)NCC(=O)N3CCCCCC3)c3ccccc3c2=O)cc1Cl`, the inhibition is -0.802% (inactive).
Take `Cc1ccc(Nc2ccccc2N)cc1`: the inhibition was 54.5% (active).
The same measure for `CNC(=O)C[C@H]1C(=O)N(c2ccc(OC)cc2)C[C@@H]1Cc1ccccc1`: 3.98% (inactive).
As to `Fc1ccc(CNCc2ccc(Br)cc2)cc1`, the inhibition was 0.319% (inactive).
Take `Cc1ccc(S(=O)(=O)NC2CCCCCC2)cc1C(N)=O`: the inhibition is 1.4% (inactive).
Turning to `CCOC(=O)/C(=N\Nc1cc(Cl)ccc1Cl)N1CCN(C)CC1`, the inhibition was 0.895% (inactive).
With `O=C(CCN1C(=O)/C(=C/c2cccs2)SC1=S)NNC(=O)c1cccc(O)c1`, the inhibition was 72.7% (active).
On to `O=C(CC1CCCCC1)Nc1c2c(nn1-c1ccc(F)cc1)CS(=O)(=O)C2`, for which the inhibition was -0.662% (inactive).
For `CNc1nccc(-c2ccc(Cl)cc2)c1C#N`, the inhibition was -1.17% (inactive).
Take `N/C(=N\OC(=O)CCc1ccccc1)c1ccc(Cl)cc1`: the inhibition was 4.15% (inactive).
Regarding `O=C(Cc1ccc(Cl)cc1)NC(=S)Nc1ccccc1O`, the inhibition is 0.309% (inactive).
Consider `O=C(NCCC1CCCCN1S(=O)(=O)c1cccs1)C(=O)Nc1ccc(F)cc1F` (configuration not stated), for which the inhibition was 0.809% (inactive).
For the compound `CCCS(=O)(=O)N1CCCC(C(=O)NCCN2CCCCC2C)C1` (configuration not stated), the inhibition was -23.8% (inactive).
Take `O=[N+]([O-])/C(N=Nc1ccccc1)=N\Nc1ccccc1`: the inhibition is 0.203% (inactive).
`COc1ccc(CC(=O)N[C@@H]2c3cc(OC)c(OC)cc3C[C@H]2OCc2ccccc2)cc1`: the inhibition is 2.95% (inactive).
Regarding `O=[N+]([O-])c1cc(S(=O)(=O)Nc2cccc(Cl)c2)ccc1N=Nc1c(O)[nH]c2ccccc12`, the inhibition was 7.59% (inactive).
Regarding `N#CCC(=O)NC1CCC(CC2CCC(NC(=O)CC#N)CC2)CC1` (configuration not stated), the inhibition was -0.386% (inactive).
As for `COCC1CCN(C(=O)C2CCC(=O)N(Cc3cccc(C(F)(F)F)c3)C2)CC1` (configuration not stated), the inhibition is 2.83% (inactive).
Turning to `O=C(Nc1ccc(F)cc1F)N1CCCN(CCOc2ccccc2)CC1`, the inhibition is -1.95% (inactive).
Consider `CCNc1nc(N)nc(-c2cc(Cl)ccc2OC)n1`, for which the inhibition was 0.684% (inactive).
Consider `COc1ccc(CC2c3cc(OC)c(OC)cc3CC[N+]2(C)CCC(=O)OCCCCCOC(=O)CC[N+]2(C)CCc3cc(OC)c(OC)cc3C2Cc2ccc(OC)c(OC)c2)cc1OC` (configuration not stated), for which the inhibition is -1.31% (inactive).
As for `COC(=O)N/N=C/c1c[n+]([O-])c2ccccc2[n+]1[O-]`, the inhibition is 58.5% (active).
`O=C(O)c1cc(S(=O)(=O)N2CCCCCC2)c(Cl)cc1Cl`: the inhibition is -0.414% (inactive).
The same measure for `C[C@@H]1C[C@@H]2O[C@H]2/C=C\C=C\C(=O)Cc2c(Cl)c(O)cc(O)c2C(=O)O1`: -2.26% (inactive); for `Cc1nn2c(c1-c1ccccc1)N=C(c1ccco1)CC2c1ccccc1` (configuration not stated): 38.7% (active); for `CCOc1ccc(NS(=O)(=O)c2ccc(C(=O)NCC(c3ccccc3OC)N3CCCC3)cc2)cc1` (configuration not stated): -1.55% (inactive).
Turning to `CCOc1ccc(-c2c(C)n([O-])c3c([n+]2=O)CCCC3)cc1`, the inhibition is 0.993% (inactive).
As to `CC(C)(C)c1cc(NC(=O)NN2CCOCC2)nn1-c1c(Cl)cc(Cl)cc1Cl`, the inhibition was 2.79% (inactive).
On to `COc1ccc(S(=O)(=O)N2CCC(C(=O)NCCC(=O)NCCc3cccc(F)c3)CC2)cc1`, for which the inhibition is 1.66% (inactive).
As for `CC(C)NC(=O)C1(C)CCCCCN1C(=O)c1ccc(-c2ccccc2)cc1` (configuration not stated), the inhibition was 0.518% (inactive).
Turning to `O=C(CCNS(=O)(=O)c1cccs1)N1CCN(c2ccc(F)cc2)CC1`, the inhibition is 7.35% (inactive).
The same measure for `CCCCCn1nnnc1C1c2ccccc2C(=O)N1Cc1ccco1` (configuration not stated): 2.03% (inactive).
On to `O=C(NCc1cccnc1)c1ccccc1NC(=O)c1c(F)cccc1F`, for which the inhibition was 3.29% (inactive).
Turning to `Cc1cc(C)cc(C(=O)OCC(=O)NCCNC(=O)COC(=O)c2cc(C)cc(C)c2)c1`, the inhibition was 0.612% (inactive).
For the compound `CCCC(=O)N1CCC(CCC(=O)NC2CC2)CC1`, the inhibition was 2.3% (inactive).
Take `COC(=O)C(C)N=Cc1ccccc1` (configuration not stated): the inhibition was 3.52% (inactive).
`CCN(CC)S(=O)(=O)c1cc([N+](=O)[O-])ccc1N=Nc1c(O)n(C)c2ccccc12`: the inhibition is 38.9% (active).
As to `CCOc1cc(/C=C2\SC(N3CCCCC3)=NC2=O)ccc1O`, the inhibition is 56.6% (active).
On to `N#Cc1ccc(C(c2ccc(C#N)cc2)n2cncn2)cc1`, for which the inhibition was -1.95% (inactive).
On to `COc1cccc(CNC(=O)C2CCCN(S(=O)(=O)N3CC(C)CC(C)C3)C2)c1` (configuration not stated), for which the inhibition is -0.397% (inactive).
Regarding `CCOc1cc(/C=C2\SC(N3CCCC(C)C3)=NC2=O)ccc1O` (configuration not stated), the inhibition was 58.5% (active).
Regarding `COc1ccc(/C=C(\NC(=O)c2ccc(OCC(C)C)cc2)C(=O)OCc2ccco2)cc1`, the inhibition was -2.88% (inactive).
Take `COc1ccc(OC)c(C2C3=C(N=c4s/c(=C\c5cccc(O)c5)c(=O)n42)c2ccccc2CC3)c1` (configuration not stated): the inhibition is 45.9% (active).
The same measure for `Cc1nc2nc(C)c(CCC(=O)N3CCN(c4ccccc4)CC3)c(C)n2n1`: 0.72% (inactive).
Turning to `Cc1cccc(Nc2nnc(SCC(=O)c3c(N)n(C4CC4)c(=O)[nH]c3=O)s2)c1C`, the inhibition is 1.61% (inactive).
For the compound `CCC1OC(c2ccc([N+](=O)[O-])cc2)=Nc2ccccc21` (configuration not stated), the inhibition was -7.92% (inactive).
The same measure for `CS(=O)(=O)Nc1ccccc1N=C(c1ccccc1)c1ccccc1`: 1.89% (inactive).
For `CCOC(=O)C1CCN(c2ncnc3c2c(-c2ccccc2)cn3-c2ccc(C)cc2)CC1` the value was 47.1% (active); for `CC(C)OC(=O)CC(=O)CC(O)c1cccc([N+](=O)[O-])c1` (configuration not stated), 1.31% (inactive); for `COc1ccc(S(=O)(=O)N2CCOC2CNC(=O)C(=O)NCc2ccc(F)cc2)cc1` (configuration not stated), 0.939% (inactive).
`CC(C)Cn1cnc2c1c(=O)n(CC(O)c1ccccc1)c(=O)n2CC(C)C` (configuration not stated): the inhibition was 1.26% (inactive).
Turning to `CCOC(=O)N(C)c1c(CC)nc2c(OCc3ccccc3C(=O)OC)cccn12`, the inhibition is 0.268% (inactive).
For `COc1ccc(N2C(=O)C3C(C2=O)C(C(=O)c2ccccc2)N2CCCC32)cc1` (configuration not stated), the inhibition is 40% (active).
Consider `CCCNC(=O)c1cc(C2CCCCN2S(=O)(=O)c2ccc(C#N)cc2)on1` (configuration not stated), for which the inhibition was 2.5% (inactive).
The same measure for `CO[C@H]1[C@@H]2C=CO[C@@H](O[C@H]3O[C@@H](CO)[C@H](O)[C@@H](O)[C@@H]3O)[C@@H]2[C@@]2(CO)O[C@@H]12`: -2% (inactive); for `COC(=O)CNC(=O)C(CCSC)NC(C)=O` (configuration not stated): 2.78% (inactive).
Regarding `COc1ccc(C(=O)OC(C)C(=O)NC2CCCC2)cc1S(=O)(=O)N1CCOCC1` (configuration not stated), the inhibition was 2.06% (inactive).
Regarding `COC(=O)c1c(NC(=O)CN2C(=O)NC(CCc3ccccc3)C2=O)sc2c1CCCCC2` (configuration not stated), the inhibition was -3.88% (inactive).
As for `COc1ccc(N2C(=O)CC(N3CCC(C(N)=O)CC3)C2=O)cc1` (configuration not stated), the inhibition was -0.137% (inactive).
As to `CC(C)Oc1ccc(C(CC(=O)N2CCOCC2)C(C)C)cc1` (configuration not stated), the inhibition is 1.52% (inactive).
Consider `O=C(Nc1ccc2c(c1)OCCO2)C1c2ccccc2OCC(=O)N1Cc1ccccn1` (configuration not stated), for which the inhibition was -6.74% (inactive).
On to `COc1ccccc1-c1noc(CSc2nc(C)cc(=O)[nH]2)n1`, for which the inhibition is 0.334% (inactive).
As to `Cc1cc(C(=O)N/N=C/c2ccc(N3CCOCC3)cc2)c(C)o1`, the inhibition is 33.5% (active).
`COc1ccc(S(=O)(=O)N(C)C[C@H]2OCc3cnnn3CCCC(=O)N([C@H](C)CO)C[C@H]2C)cc1`: the inhibition was 0.96% (inactive).
On to `CCOC(=O)c1cc2c(=O)n3ccccc3nc2n(CC(C)C)c1=NC(=O)c1c(-c2c(F)cccc2Cl)noc1C`, for which the inhibition was -28.9% (inactive).
The same measure for `O=C(COC(=O)Cn1cnc2ccccc21)Nc1cccc2c1C(=O)c1ccccc1C2=O`: 49.1% (active); for `O=C(N/N=C/c1ccc(Br)o1)c1cncc(Br)c1`: 0.704% (inactive); for `O=C(CNC(=O)c1ccc(Cl)cc1Cl)NCC(=O)Nc1ccccc1N1CCOCC1`: 4.8% (inactive).
Take `Cc1ccc(NC(=O)COC(=O)CCc2nc3ccccc3n2-c2ccccc2)c(C)c1`: the inhibition is 0.304% (inactive).
Regarding `Cc1ccc2c(c1)N(C(=O)CCC(=O)N1CCc3ccccc3C1)CCO2`, the inhibition was 1.45% (inactive).
On to `Cc1cc2c(cc1C)NC1(C[C@H]3CCC(=O)N4CC[C@@H](C1)[C@@H]34)C(=NC(C)(C)CC(C)(C)C)N2` (some centres not stated), for which the inhibition is 2.4% (inactive).
On to `Cc1cccc(NC(=O)N(Cc2cc3cc(C)cc(C)c3[nH]c2=O)CC2COCCO2)c1` (configuration not stated), for which the inhibition is 1.21% (inactive).
For `CCC1CCCCN1CCNC(=O)c1[nH]c(C)c(C(C)=O)c1C` (configuration not stated), the inhibition is -5.33% (inactive).
Regarding `CCOC(=O)C1CCN(C(=O)CN2C(=O)c3cccnc3Oc3ccc(C)cc32)CC1`, the inhibition is 0.924% (inactive).
In the case of `CCCCn1c(-c2cccc(C)c2)nc2cc3[nH]c(=O)c(C(C)C)nc3cc21`, the inhibition was -46.9% (inactive).
Consider `Nn1c(SCC(=O)Nc2nccs2)nncc1=O`, for which the inhibition was 2.89% (inactive).
For `Cn1c(-c2sccc2OCc2cccc(C(F)(F)F)c2)n[nH]c1=S` the value was 2.98% (inactive); for `O=C(Cn1cnc2ccccc21)Nc1ccccc1-c1ccccc1`, 2.05% (inactive).
Turning to `CCOC(=O)N1CCN(CC(=O)c2ccc3c(c2)CCN3)CC1`, the inhibition was -2.56% (inactive).
Consider `CCOc1cc(/C=C2\C(=N)N3N=C(C)SC3=NC2=O)ccc1OCCOc1ccccc1`, for which the inhibition is -3.15% (inactive).
For `O=C(NC(=O)c1ccccc1)Nc1ccccc1O`, the inhibition was 31.8% (active).
For `O=C1C2C3C=CC(C4CC34)C2C(=O)N1/N=C/c1ccc(-c2ccccc2[N+](=O)[O-])o1` (configuration not stated) the value was -25.8% (inactive); for `Cc1c(C(=O)NCCN2C(=O)S/C(=C\c3cccs3)C2=O)cccc1[N+](=O)[O-]`, 5.33% (inactive); for `Cn1nnnc1SCC(=O)Nc1ccccc1C(=O)NC1CC1`, -4.1% (inactive).
Take `CC(C)(C)OC(=O)C[C@@H]1C/C=C\C[C@@H](CC(=O)N[C@@H](CO)Cc2ccccc2)C(=O)N2CCC[C@H]2COC1=O`: the inhibition is 1.24% (inactive).
The same measure for `CCC1([N+](=O)[O-])COC(c2ccc(C(C)C)cc2)OC1` (configuration not stated): 2.7% (inactive).
